≈ marks a conversion by molar mass, not a printed value.
Key:
Assay type in all cases: functional
Enterococcus faecium [1] = experiment: Antibacterial activity against Enterococcus faecium clinical isolate K59-68 assessed as inhibition of bacterial growth incubated for 24 hrs by broth microdilution method
Procedure, shortened: (§1)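 Broth microdilution per published protocols (CLSI dilution method for aerobically growing bacteria). E. faecium strains K59-68 and K60-39 are clonal complex 17 sub-cluster clinical bloodstream isolates from patients at University Hospital of North Norway. Ampicillin served as positive control and DMSO as negative control. MIC was determined from triplicate assays.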

Enterococcus faecalis = experiment: Antibacterial activity against Enterococcus faecalis ATCC 29212 assessed as inhibition of bacterial growth incubated for 24 hrs by broth microdilution method
Enterococcus faecium [2] = experiment: Antibacterial activity against Enterococcus faecium clinical isolate K60-39 assessed as inhibition of bacterial growth incubated for 24 hrs by broth microdilution method; procedure, shortened: as §1
Staphylococcus aureus = experiment: Antibacterial activity against Staphylococcus aureus ATCC 25923 assessed as inhibition of bacterial growth incubated for 24 hrs by broth microdilution method

SMILES	MIC (Enterococcus faecium [1])	MIC (Enterococcus faecalis)	MIC (Enterococcus faecium [2])	MIC (Staphylococcus aureus)
CC1(C)S[C@@H]2[C@H](NC(=O)[C@H](N)c3ccccc3)C(=O)N2[C@H]1C(=O)O [AMPICILLIN]	1.5 µg/mL (≈ 4.29 µM)	1 µg/mL (≈ 2.86 µM)	25 µg/mL (≈ 71.5 µM)	0.5 µg/mL (≈ 1.43 µM)
COc1cc2c(c(O)c1Cl)C(=O)c1c(cc3c(Cl)c(O)cc4c3c1O[C@@]41C(C)=C(C(=O)O)C(Cl)=C1Cl)C2(C)C	1.5 µg/mL (≈ 2.47 µM)	3.1 µg/mL (≈ 5.1 µM)	4.7 µg/mL (≈ 7.73 µM)	6.3 µg/mL (≈ 10.4 µM)
COc1cc2c(c(O)c1Cl)C(=O)c1c(cc3cc(O)cc4c3c1O[C@@]41C(C)=C(C(=O)O)C(Cl)=C1Cl)C2(C)C	1.5 µg/mL (≈ 2.61 µM)	3.1 µg/mL (≈ 5.4 µM)	4 µg/mL (≈ 6.97 µM)	3.1 µg/mL (≈ 5.4 µM)

Source: ChEMBL document CHEMBL5385951, “Accraspiroketides A-B, Phenylnaphthacenoid-Derived Polyketides with Unprecedented [6 + 6+6 + 6] + [5 + 5] Spiro-Architecture” (2024)
